# Hits are enriched below; roughly 1.9% of the tested compounds scored in any of these assays.
# RanGTP-Impb inh: inhibitors of RanGTP-importin-beta interaction, primary screen, biochemical, FRET, CFP-Ran, YFP-importin-beta, homogeneous. cell-free CFP-Ran/YFP-importin-beta FRET ratio. inhibition, % (test concentration not listed). 1.1% of 300,000 active;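 active means more than half of the replicate wells show a fall in the fluorescence ratio signal beyond about 16%, limit read from the data, passing the limit was not always enough; inconclusive means exactly half of the replicate wells pass the set limit; inactive means fewer than half of replicates pass the limit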
# HDAC3 inh: inhibitors of human histone deacetylase 3; 0.15% of 320,000 active; AID 2718; recombinant HDAC3, fluorogenic peptide/trypsin coupled, fluorescence; O15379; inhibition, % at 8.3 µM; in the data active means inhibition above about 26%, passing the limit was not always enough; inconclusive means no clear call, values can overlap the other calls
# Runt-SMMHC FRET: blocks binding of human RUNX1 Runt domain to CBFb-SMMHC | Cerulean-Runt/Venus-CBFb-SMMHC FRET ratio 530/480, 1 h | inhibition, % at 20 µM | 0.74% of 220,000 active | AID 1434;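 active means mean inhibition across duplicate retests at 20 µM reaching about 50%, limit read from the data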;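 further: inhibitors lower the FRET ratio by blocking Runt binding to CBFb-SMMHC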
# LANA-H2B inh: blocks KSHV LANA binding to histone H2A/H2B; Q9QR71; cell-free LANA-H2A/H2B peptide, fluorescence polarization; inhibition, % (test concentration not listed); 0.6% of 320,000 active; AID 2629; in the data active means inhibition mostly above about 10%, no sharp cut-off; inactive means mostly below about 6.7%
# Target sequence (Q9QR71 whole entry, looked up): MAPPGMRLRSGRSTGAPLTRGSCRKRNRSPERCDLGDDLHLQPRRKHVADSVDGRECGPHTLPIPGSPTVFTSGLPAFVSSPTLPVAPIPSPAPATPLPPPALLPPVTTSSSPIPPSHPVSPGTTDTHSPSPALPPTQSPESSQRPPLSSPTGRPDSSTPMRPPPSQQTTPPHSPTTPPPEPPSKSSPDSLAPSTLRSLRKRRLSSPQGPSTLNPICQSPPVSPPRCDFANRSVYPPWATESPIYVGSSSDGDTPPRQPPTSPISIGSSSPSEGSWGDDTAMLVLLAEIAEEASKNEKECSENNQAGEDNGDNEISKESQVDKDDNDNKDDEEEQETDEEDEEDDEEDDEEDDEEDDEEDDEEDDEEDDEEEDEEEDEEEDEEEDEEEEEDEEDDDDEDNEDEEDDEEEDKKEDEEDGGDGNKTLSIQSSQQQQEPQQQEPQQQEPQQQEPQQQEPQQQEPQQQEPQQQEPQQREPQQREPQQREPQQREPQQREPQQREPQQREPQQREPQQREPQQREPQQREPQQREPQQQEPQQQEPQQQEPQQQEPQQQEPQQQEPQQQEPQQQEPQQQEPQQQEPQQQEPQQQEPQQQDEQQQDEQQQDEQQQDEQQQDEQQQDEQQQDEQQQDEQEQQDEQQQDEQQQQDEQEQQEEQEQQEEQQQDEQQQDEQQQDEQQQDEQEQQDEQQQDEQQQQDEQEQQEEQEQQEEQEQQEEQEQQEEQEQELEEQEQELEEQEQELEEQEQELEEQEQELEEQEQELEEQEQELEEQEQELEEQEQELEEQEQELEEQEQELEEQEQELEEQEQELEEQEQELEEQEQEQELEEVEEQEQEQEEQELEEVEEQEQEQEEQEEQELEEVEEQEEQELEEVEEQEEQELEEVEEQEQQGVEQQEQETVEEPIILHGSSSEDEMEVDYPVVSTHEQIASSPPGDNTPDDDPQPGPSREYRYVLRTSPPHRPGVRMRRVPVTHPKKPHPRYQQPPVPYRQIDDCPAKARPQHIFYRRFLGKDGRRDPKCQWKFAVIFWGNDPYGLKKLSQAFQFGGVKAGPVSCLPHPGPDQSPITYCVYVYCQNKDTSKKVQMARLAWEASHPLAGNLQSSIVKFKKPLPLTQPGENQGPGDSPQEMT
# Runt-CBFb FRET: Runt domain-CBFb interaction inhibition; Q01196+Q13951; Cerulean-Runt/Venus-CBFb FRET ratio 530/480, 1 h; inhibition, % at 20 µM; 0.46% of 220,000 active; AID 1496;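 active means inhibition over about 50% at 20 µM in the single-dose screen, limit read from the data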
#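 test system = Cerulean-Runt domain fusion protein, energy donor | probe or stimulus = Venus-CBFb binding partner, 100 nM | incubation = two 1 h room-temperature incubations shielded from light | detection = fluorescence energy transfer, 422 nm excitation, 530/480 nm emission | measure = loss of energy transfer signal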
# CaV13 ICDI inh: Primary screen for inhibitors of IQ motif and Ca2+-dependent inactivation inhibitor domain binding in CACNA1D, Förster resonance energy transfer in living cells, …; AID 743397; inhibition, % at 12.3 µM; HEK cells, CFP/YFP FRET ICDI-IQ, plate reader, 10 min; percent FRET-ratio fall versus neutral wells; 0.098% of 340,000 active;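 active means mean replicate inhibition of at least 30% and at least 1% of replicates passing that level; inconclusive means only one of the two criteria is met; inactive means neither criterion is met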
# Hits are given with their value; i = inactive; ? = inconclusive; nt = no result shown; + = active, no number.
SMILES,RanGTP-Impb inh,HDAC3 inh,Runt-SMMHC FRET,LANA-H2B inh,Runt-CBFb FRET,CaV13 ICDI inh
O=C(Cc1c[nH]c2ccccc12)NCc1ccco1,i,i,i,i,i,i
Cc1c(O)ccc2c(CN3CCN(CCO)CC3)cc(=O)oc12,56,i,79,i,i,i
COc1ccc2nc(N3CCC(C)CC3)c(C#N)cc2c1,45,i,70,i,71,i
COc1ccc(NC(=O)NC(C)c2ccc3c(c2)OCO3)cc1OC (stereo not given),i,i,nt,i,nt,i
COc1cc(NC(=S)N2CCN(c3ccccn3)CC2)cc(OC)c1,i,i,i,i,i,i
O=S(=O)(c1ccccc1)c1nnn2c1nc(NC1CCN(Cc3ccccc3)CC1)c1cc(Cl)ccc12,i,i,nt,i,nt,i
CC(C)(C)OC(=O)NCc1ccc(CNC(=O)c2[nH]cnc2C(=O)N[C@@H](Cc2ccccc2)C(=O)OC(C)(C)C)cc1,i,i,nt,i,nt,i
CCNC(=O)/C(C#N)=C/c1c(N2CCN(Cc3ccc4c(c3)OCO4)CC2)nc2c(C)cccn2c1=O,i,i,63,i,50,i
CCn1nc(NC(=O)c2ccco2)c2cc3cc(C)ccc3nc21,54,i,84,i,i,i
CC(=O)NC(Cc1ccc(F)cc1)C(=O)NC1CCN(S(=O)(=O)c2ccccc2)CC1 (stereo not given),i,i,nt,i,nt,i
C=CCN(CC=C)C(=O)C1CCN(S(=O)(=O)c2ccc(N3CCCC3=O)cc2)CC1,i,i,nt,15,nt,i
Cc1ccccc1-n1c(O)c(/C=C/C=Nc2ccccc2)c(=O)[nH]c1=O,20,i,76,i,i,i
COc1ccc2nc3c(cc2c1)c(NC(=O)C1CCCO1)nn3CC(C)C (stereo not given),119,i,61,i,i,nt
CC(=O)Nc1ccc2cc3ccc(NC(C)=O)cc3nc2c1,37,i,nt,i,i,i
CC(=O)c1ccc(NC(=S)Nc2ccc3cn[nH]c3c2)cc1,i,i,i,i,i,i
CCN(CC)c1ccc2cc(C#N)c(=O)oc2c1,115,i,92,i,82,+
O=CNc1ccccc1,nt,i,nt,96,nt,nt
C=CC[C@@H](CC(=O)N[C@H](CO)Cc1ccccc1)C(=O)NCCOC(=O)[C@@H](CC=C)CC(=O)OC(C)(C)C,nt,i,nt,i,nt,i
N#CCC(=O)N/N=C/c1c(-c2ccccc2)n(-c2ccccc2)c2ccccc12,i,i,nt,i,nt,i
Cn1c(SCC(=O)Nc2ccc(C(N)=O)cc2)nnc1-c1cccs1,i,i,nt,16,nt,i
Nc1cccc2c1C(=O)N(CCOc1ccccc1F)C2=O,42,i,nt,i,nt,i
CCCNC(=O)C1(C)CCCN(Cc2ccc3ccccc3c2)C1 (stereo not given),nt,nt,nt,nt,nt,i
O=C(COc1ccc(Cl)cc1)NCC(=O)N/N=C/c1cccs1,i,i,i,i,i,i
O=C(Cc1ccc(Br)cc1)Nc1cccc(S(=O)(=O)N2CCCCC2)c1,nt,nt,nt,nt,nt,i
Cc1ccc(CNC(=O)CCC(=O)n2ncc3cc(C)ccc32)cc1,i,i,nt,i,nt,i
SMILES,RanGTP-Impb inh,HDAC3 inh,Runt-SMMHC FRET,LANA-H2B inh,Runt-CBFb FRET,CaV13 ICDI inh
COc1ccc(C(C)=O)cc1CN1C(=O)NC(c2ccccc2)(c2ccccc2)C1=O,i,i,nt,i,nt,i
CCCC(=O)Nc1ccc(C(=O)N/N=C/c2ccc([N+](=O)[O-])o2)cc1,i,i,i,i,i,i
CCOc1ccc(CCNC(=O)COC(=O)c2cccnc2OCC)cc1OCC,19.7,i,i,i,i,i
O=C(Nc1nccs1)c1ccccc1N=Cc1ccccc1,i,i,58.3,i,i,i
CCCCn1c(NCc2ccccc2O)nc2ccccc21,i,i,i,i,i,i
O=C(CNC(=O)C(c1ccccc1)c1ccccc1)N/N=C\c1cccc(O)c1,i,i,i,93.6,i,i
c1ccc2[nH]c(CCCc3nc4ccccc4[nH]3)nc2c1,i,i,nt,i,nt,i
OCCCc1nc2n(n1)C(c1cccs1)C=C(c1ccccc1)N2 (stereo not given),i,i,i,67.9,i,nt
CCCN(CC(=O)Nc1ccccc1OC)C(=O)CCNC(=O)c1ccccc1OC,nt,i,nt,41,nt,i
O=C(Nc1nc2c(Br)cccc2s1)C1CC1,i,46.4,nt,i,nt,nt
Cn1c(=O)n(CC(=O)O)c(=O)c2c1nc1n2CCCN1CCc1ccccc1,i,i,nt,i,nt,i
Cc1cc(CC(C)C)n(-c2nc3ccccc3c(=O)n2OCC(N)=O)n1,i,i,i,i,i,nt
O=C(Nc1cc(Cl)ncn1)c1ccccc1,i,i,nt,i,nt,i
CC(C)NC(=O)Nc1ccc2c(c1)C(=O)N([C@H](C)CO)C[C@H](C)[C@@H](CN(C)C(=O)Nc1ccc(C(F)(F)F)cc1)O2,nt,i,nt,+,nt,i
CCc1ccc2oc(=O)cc(CN3CCN(Cc4ccccc4)CC3)c2c1,i,i,nt,i,nt,i
CCCCCCCCCCOC(=O)Cn1c(COc2ccc(Cl)cc2)[n+](C)c2ccccc21,i,52.0,nt,i,nt,i
O=c1c2ccccc2nc(/C=C/c2cccc([N+](=O)[O-])c2)n1CCO,i,i,i,19,i,i
N=c1c(C(=O)NCC2CCCO2)cc2c(=O)n3ccccc3nc2n1Cc1ccc(F)cc1 (stereo not given),179,i,nt,i,nt,i
CN(C)/C(=N\S(=O)(=O)c1ccccc1)c1ccc(F)cc1,i,i,nt,15.5,nt,i
CC1(C(=O)O)Sc2[nH]c(=O)sc2C2c3ccccc3OC(=O)C21 (stereo not given),47.8,i,i,i,i,i
Cn1c(NNC(=O)c2c(F)cccc2F)cc(=O)n(C)c1=O,i,nt,i,i,i,i
CC[C@@]1(c2cccc(C)c2)C(=O)N(C(=O)OC)N1C(=O)OC,i,i,nt,i,nt,i
Nc1[nH]c(C(=O)c2ccccc2)c(-c2cccnc2)c1C(=O)c1ccccc1,nt,nt,nt,nt,nt,i
COC(=O)Cc1cc(=O)n2[nH]c(SC)nc2n1,?,i,i,i,i,i
CC1(C)CC(=O)C2=C(C1)Nc1ccccc1S2,i,i,i,i,i,i
SMILES,RanGTP-Impb inh,HDAC3 inh,Runt-SMMHC FRET,LANA-H2B inh,Runt-CBFb FRET,CaV13 ICDI inh
COc1ccccc1CNC(=O)CSc1nc2nc(C)cc(C)n2n1,i,i,i,49.9,i,i
CN(Cc1ccc(F)cc1)C(=O)CNC(=O)C1CCCCC1,i,i,nt,i,nt,i
C/C(=N\Nc1nncc2ccccc12)c1ccc(C(C)(C)C)cc1,i,i,nt,i,nt,nt
O=C(Cc1nc2ccccc2[nH]1)NCc1ccco1,35.0,i,i,i,i,nt
CN1CCc2c(sc(NC(=O)CS(=O)(=O)c3ccccc3)c2C(N)=O)C1,138.6,i,nt,i,nt,i
CC(=O)c1sc2nc(C)cc(C)c2c1N,i,i,77.9,i,i,i

# Screens (PubChem BioAssay)
